Each structure is given as a SMILES string.

For test [1], the target named is T1, Mineralocorticoid receptor (Rattus norvegicus) (UniProt P22199).
T1 sequence (whole entry): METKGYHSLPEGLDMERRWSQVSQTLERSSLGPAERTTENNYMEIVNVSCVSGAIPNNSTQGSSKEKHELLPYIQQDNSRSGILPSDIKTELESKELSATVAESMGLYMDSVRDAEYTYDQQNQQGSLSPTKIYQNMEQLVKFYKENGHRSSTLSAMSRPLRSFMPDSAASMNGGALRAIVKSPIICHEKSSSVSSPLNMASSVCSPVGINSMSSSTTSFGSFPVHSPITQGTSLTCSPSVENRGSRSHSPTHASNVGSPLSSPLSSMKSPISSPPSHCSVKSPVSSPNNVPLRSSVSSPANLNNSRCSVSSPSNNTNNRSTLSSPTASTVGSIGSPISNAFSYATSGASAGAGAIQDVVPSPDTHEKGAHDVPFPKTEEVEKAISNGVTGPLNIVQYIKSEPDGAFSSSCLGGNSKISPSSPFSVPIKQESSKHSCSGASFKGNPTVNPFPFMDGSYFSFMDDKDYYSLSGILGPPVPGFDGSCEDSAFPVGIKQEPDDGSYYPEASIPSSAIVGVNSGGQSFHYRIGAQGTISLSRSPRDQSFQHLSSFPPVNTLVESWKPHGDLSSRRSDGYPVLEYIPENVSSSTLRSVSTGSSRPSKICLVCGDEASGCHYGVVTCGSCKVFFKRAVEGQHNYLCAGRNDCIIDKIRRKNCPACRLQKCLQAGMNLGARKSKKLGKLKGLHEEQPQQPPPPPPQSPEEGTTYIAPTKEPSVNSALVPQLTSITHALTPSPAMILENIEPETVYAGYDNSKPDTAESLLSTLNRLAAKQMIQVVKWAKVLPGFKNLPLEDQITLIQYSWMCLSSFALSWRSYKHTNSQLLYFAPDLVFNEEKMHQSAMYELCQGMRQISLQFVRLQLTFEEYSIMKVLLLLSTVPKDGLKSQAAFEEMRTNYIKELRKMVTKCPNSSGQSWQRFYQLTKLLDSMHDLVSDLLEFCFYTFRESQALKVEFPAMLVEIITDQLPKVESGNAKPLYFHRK
The test can be described thus: Binding affinity expressed as the percent inhibition of 2x10E-9 M [3H]aldosterone binding to the renal mineralocorticoid receptor by the presence of competing steroid (8x10E-8 M). Summed up: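 Washed kidney slices from adrenalectomized rats incubated with 2 × 10^-9 M [3H]aldosterone plus 8 × 10^-8 M competing 18-hydroxy steroid and 2 × 10^-8 M dexamethasone, pH 7.2 Tris/phosphate saline buffer with Mg, Ca, dextrose. Homogenized; high-speed supernatant treated with charcoal-dextran to strip free ligand. Bound label counted as cpm/mg protein, nonspecific at 2 × 10^-7 M unlabeled aldosterone. Value is % inhibition; Student's t test vs 0%.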

For test [2], the target named is T1, Mineralocorticoid receptor (Rattus norvegicus). The experiment in a line: Mineralocorticoid activity in vivo expressed as a ratio (M/DOCA) of the urinary sodium/potassium excretion transformations after deoxy-corticosterone acetate treatment. Type of test: functional, organism-based. The conditions noted are these: Urine. In outline:
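Saline-loaded (2.5 mL) adrenalectomized rats given 12 μg DOCA s.c. in oil plus test steroid 2.4 mg/animal s.c. in corn oil. Urine collected 4 h in metabolism cages, then voided by suprapubic pressure. Na and K measured by flame photometry as log(Na × 10/K). Ratio to DOCA-only controls (M/DOCA); >1.23 taken as antagonism, <0.85 as agonism.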

In the case of `CC12CCC(O)CC1=CCC1C2CCC23COC(O)(CO)C2CCC13` (stereo unspecified), the Percent inhibition of [3H]aldosterone binding in test [1] was found to be 3.5. Besides, the Ratio in test [2] amounted to 0.71.
The matching figures for `CC12CCC(O)C[C@@H]1CC[C@H]1[C@@H]3CCC4C(O)(CO)OCC43CC[C@@H]12` (stereo partly specified): 0 and 0.96.
As for `CC12CCC(=O)C[C@@H]1CC[C@H]1[C@@H]3CCC4C(O)(CO)OCC43CC[C@@H]12` (stereo partly specified), the Percent inhibition of [3H]aldosterone binding in test [1] was 3. Besides, the Ratio in test [2] was 0.69.
`C[C@@H](O)C1CC[C@H]2[C@@H]3CC[C@H]4CC(=O)CCC4(C)[C@H]3CCC12CO` (stereo partly specified): the Percent inhibition of [3H]aldosterone binding in test [1] turned out to be 13. In addition, the Ratio in test [2] came out at 1.03.
For the compound `CC(=O)OCC1(O)OC[C@]23CC[C@H]4[C@@H](CC[C@H]5C[C@@H](O)CC[C@@]54C)[C@@H]2CC[C@H]13` (stereo partly specified), the Ratio in test [2] turned out to be 0.83.
`C[C@@H](O)[C@H]1CC[C@H]2[C@@H]3CC[C@H]4CC(=O)CC[C@]4(C)[C@H]3CC[C@]12CO`: the Percent inhibition of [3H]aldosterone binding in test [1] is 6.5. The Ratio in test [2] stood at 0.43.
`CC1(O)OCC23CC[C@H]4[C@@H](CC[C@H]5CC(O)CCC54C)[C@@H]2CCC13` (stereo partly specified): the Percent inhibition of [3H]aldosterone binding in test [1] amounted to 30. In addition, in test [2], the Ratio was 0.92.
For the compound `C[C@@H](O)C1CCC2C3CCC4=CC(=O)CCC4(C)C3CCC21CO` (stereo partly specified), the Percent inhibition of [3H]aldosterone binding in test [1] stood at 34.3. The Ratio in test [2] came out at 1.33.
The like results for `CC(=O)OCC12CC[C@H]3[C@@H](CC[C@H]4CC(=O)CCC43C)[C@@H]1CCC2[C@@H](C)O` (stereo partly specified) were, in that order, 17 and 0.93.
For `CC1(O)OCC23CCC4C(CC=C5CC(O)CCC54C)C2CCC13` (stereo unspecified), the Percent inhibition of [3H]aldosterone binding in test [1] is 10.1. Further, the Ratio in test [2] is 0.5.
Take `C[C@]12CCC(=O)C[C@@H]1CC[C@@H]1[C@@H]2CC[C@]23COC(O)(CO)[C@H]2CC[C@@H]13` (stereo partly specified): the Percent inhibition of [3H]aldosterone binding in test [1] came to 32. In test [2], the Ratio amounted to 0.78.
Consider `CC(=O)OCC1(O)OCC23CC[C@H]4[C@@H](CC[C@H]5CC(=O)CCC54C)[C@@H]2CCC13` (stereo partly specified), for which the Percent inhibition of [3H]aldosterone binding in test [1] stood at 20. For the same compound, the Ratio in test [2] was found to be 0.8.
The matching figures for `CC(=O)OCC1(O)OC[C@]23CC[C@H]4[C@@H](CC[C@H]5CC(=O)CC[C@@]54C)[C@@H]2CC[C@H]13` (stereo partly specified): 20 and 0.96.
On to `CC1(O)OC[C@]23CC[C@H]4[C@@H](CC[C@H]5CC(=O)CC[C@@]54C)[C@@H]2CC[C@H]13` (stereo partly specified), for which the Percent inhibition of [3H]aldosterone binding in test [1] turned out to be 0. For the same compound, in test [2], the Ratio worked out at 1.01.
Consider `CC1(O)OC[C@]23CC[C@H]4[C@@H](CCC5C[C@@H](O)CC[C@@]54C)[C@@H]2CC[C@H]13` (stereo partly specified), for which the Ratio in test [2] turned out to be 0.91.
As to `C[C@H]1OC(=O)C23CC[C@H]4[C@@H](CC[C@H]5CC(O)CCC54C)[C@@H]2CCC13` (stereo partly specified), the Ratio in test [2] came to 0.61.
As for `CC(=O)OCC1(O)OCC23CC[C@H]4[C@@H](CC[C@H]5CC(O)CCC54C)[C@@H]2CCC13` (stereo partly specified), the Percent inhibition of [3H]aldosterone binding in test [1] came out at 0. Moreover, in test [2], the Ratio was determined as 1.1.
For the compound `C[C@H]1OC(=O)C23CCC4C(CCC5=CC(=O)CCC54C)C2CCC13` (stereo partly specified), in test [1], the Percent inhibition of [3H]aldosterone binding is 65. For the same compound, the Ratio in test [2] was determined as 1.32.
`CC1(O)OCC23CCC4C(CCC5=CC(=O)CCC54C)C2CCC13` (stereo unspecified): in test [1], the Percent inhibition of [3H]aldosterone binding turned out to be 34.5. Besides, in test [2], the Ratio turned out to be 0.76.
In the case of `CC(=O)OCC12CCC3C(CC=C4CC(O)CCC43C)C1CCC2C(C)=O` (stereo unspecified), in test [1], the Percent inhibition of [3H]aldosterone binding is 0. Moreover, in test [2], the Ratio was determined as 1.95.
For the compound `CC12CCC(=O)C=C1CCC1C2CCC23COC(O)(CO)C2CCC13` (stereo unspecified), the Percent inhibition of [3H]aldosterone binding in test [1] came to 29.5. Besides, the Ratio in test [2] is 0.54.
Turning to `CC(=O)OC[C@]12CC[C@H]3[C@@H](CC[C@H]4CC(=O)CC[C@@]43C)[C@@H]1CC[C@@H]2C(C)=O`, the Percent inhibition of [3H]aldosterone binding in test [1] is 0. Also, the Ratio in test [2] came out at 1.08.
`C[C@H]1OC(=O)C23CC[C@H]4[C@@H](CC[C@H]5CC(=O)CCC54C)[C@@H]2CCC13` (stereo partly specified): the Percent inhibition of [3H]aldosterone binding in test [1] turned out to be 10.5. Further, the Ratio in test [2] was determined as 0.96.
As for `CC(=O)OCC12CCC3C(CCC4=CC(=O)CCC43C)C1CCC2C(C)=O` (stereo unspecified), the Percent inhibition of [3H]aldosterone binding in test [1] is 25.5. Further, the Ratio in test [2] was determined as 1.19.
Regarding `C[C@@H](O)C1CCC2C3CC=C4CC(O)CCC4(C)C3CCC21CO` (stereo partly specified), the Percent inhibition of [3H]aldosterone binding in test [1] is 5. In test [2], the Ratio stood at 0.89.
With `C[C@H]1OC(=O)[C@]23CC[C@H]4[C@@H](CC[C@H]5CC(=O)CC[C@@]54C)[C@@H]2CC[C@H]13`, the Percent inhibition of [3H]aldosterone binding in test [1] came to 0. Further, the Ratio in test [2] turned out to be 0.87.
The like results for `C[C@@H](O)C1CC[C@H]2[C@@H]3CC[C@H]4CC(O)CCC4(C)[C@H]3CCC12CO` (stereo partly specified) were, in that order, 23.5 and 0.72.
As to `CC(=O)OCC12CCC3C(CCC4=CC(=O)CCC43C)C1CCC2[C@@H](C)O` (stereo partly specified), the Percent inhibition of [3H]aldosterone binding in test [1] was 13. Further, in test [2], the Ratio came to 1.16.
For `CC(=O)OCC1(O)OCC23CCC4C(CCC5=CC(=O)CCC54C)C2CCC13` (stereo unspecified), in test [1], the Percent inhibition of [3H]aldosterone binding is 34. In addition, the Ratio in test [2] amounted to 0.71.
As to `CC(=O)OC[C@]12CC[C@H]3[C@@H](CC[C@H]4C[C@@H](O)CC[C@@]43C)[C@@H]1CC[C@@H]2C(C)=O`, the Percent inhibition of [3H]aldosterone binding in test [1] was found to be 14.2. In addition, the Ratio in test [2] was 1.13.
For `CC(=O)OCC12CC[C@H]3[C@@H](CC[C@H]4CC(O)CCC43C)[C@@H]1CCC2C(C)=O` (stereo partly specified), the Percent inhibition of [3H]aldosterone binding in test [1] is 0. Also, in test [2], the Ratio stood at 0.99.
Take `CC1(O)OCC23CC[C@H]4[C@@H](CC[C@H]5CC(=O)CCC54C)[C@@H]2CCC13` (stereo partly specified): the Percent inhibition of [3H]aldosterone binding in test [1] is 8.3. The Ratio in test [2] was found to be 0.91.
For the compound `C[C@H]1OC(=O)C23CCC4C(CC=C5CC(O)CCC54C)C2CCC13` (stereo partly specified), the Percent inhibition of [3H]aldosterone binding in test [1] worked out at 12.5. The Ratio in test [2] worked out at 0.72.
Turning to `C[C@]12CC[C@H](O)C[C@@H]1CC[C@@H]1[C@@H]2CC[C@]23COC(O)(CO)[C@H]2CC[C@@H]13` (stereo partly specified), in test [1], the Percent inhibition of [3H]aldosterone binding stood at 19.5. For the same compound, in test [2], the Ratio was 1.06.
Take `CC(=O)OCC1(O)OCC23CCC4C(CC=C5CC(O)CCC54C)C2CCC13` (stereo unspecified): the Percent inhibition of [3H]aldosterone binding in test [1] came out at 7. For the same compound, the Ratio in test [2] came out at 0.55.
In the case of `CC(=O)OCC12CC[C@H]3[C@@H](CC[C@H]4CC(=O)CCC43C)[C@@H]1CCC2C(C)=O` (stereo partly specified), the Percent inhibition of [3H]aldosterone binding in test [1] was 0. For the same compound, the Ratio in test [2] came out at 1.1.
In the case of `CC(=O)OC[C@]12CC[C@H]3[C@@H](CC[C@H]4CC(=O)CC[C@@]43C)[C@@H]1CC[C@@H]2[C@@H](C)O`, the Percent inhibition of [3H]aldosterone binding in test [1] is 10.5. Also, the Ratio in test [2] was 1.16.

Source of the values: ChEMBL document CHEMBL1122892, “Mineralocorticoid properties of potential metabolites of 18-hydroxydeoxycorticosterone and 18-hydroxyprogesterone” (J Med Chem, 1985).
